Screening results: PubChem BioAssay, Broad Institute
An excerpt weighted towards active compounds, which were near 2% of everything screened.
HIF activator: HIF pathway transcriptional activators, primary screen, cell-based, U2OS HRE-luciferase, luminescence | U2OS HRE-luciferase reporter; normalized: DMSO 0%, desferrioxamine 100% | activation, % at 7.5 µM (by protocol) | 0.32% of 300,000 active | AID 1910, 2009;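 active = mean activation of at least 10% of the iron chelator positive control signal, with at least half of replicates also reaching 10%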
AI-2 QS mod: Vibrio harveyi AI-2 quorum sensing modulators, primary screen, JMH597 strain, luminescence/OD600 ratio | AID 2094, 2009 | activity change, % at 7.5 µM | Vibrio harveyi JMH597 AI-2 luminescence/OD600 ratio, 9 h; hits give low values; strain lacks LuxN and CqsS sensors; 0 = neutral-control median | 0.4% of 300,000 active; in the data active = activity change below about -75%, passing the limit was not always enough;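 note: luminescence divided by OD600 gain over 9 h not by final OD600 alone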
ARNT-TACC3 inh: disruptors of ARNT/TACC3 protein interaction, primary screen, biochemical, AlphaScreen, single concentration. AlphaScreen His-ARNT PAS-B/GST-TACC3 binding, luminescence; TACC3 fragment carries E629A point mutation. inhibition, % at 9.99 µM. 0.66% of 390,000 active. AID 623870, 2012;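 active = mean inhibition of replicates at least 50% and at least half of replicates each reaching 50%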;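 note: 0% = complete ARNT plus TACC3 wells and 100% = ARNT alone without TACC3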
T cruzi repl: inhibitors of intracellular T. cruzi growth, primary screen, luminescence, NIH3T3 host cells. T. cruzi beta-gal in NIH3T3, 90 h. inhibition, % (no concentration beside the values). 1.4% of 300,000 active. AID 1885, 2009;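 active = mean inhibition across valid replicates above about 55%, limit read from the data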;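 note: signal also drops with host cell toxicity which is not excluded here; 0% = plate median of DMSO wells and 100% = zero luminescence signal; higher percent means less beta-gal luminescence so fewer parasites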
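Read-out: Parasite load inhibition, % | Test system: Mouse NIH/3T3 fibroblasts infected with β-gal-expressing T. cruzi Tulahuen C4 | Amount: 5,000 cells/well | Medium: DMEM, 2% fetal bovine serum | Signal: GalScreen β-gal luminescence, detergent lysis, 60 min | Timing: 3 h attach, ≥90 h co-culture | Also added: Tulahuen C4 trypomastigotes, 5000/well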
ARNT Alpha ctr: AlphaScreen signal interference compounds, dose response, artefact control for ARNT-TACC3 interaction inhibitor project, biochemical, luminescence, cherry-pick. shares compounds with ARNT-TACC3 inh. His-ARNT PASB-GST AlphaScreen artifact counter-screen. AC50, µM (series often up to 68 µM), without a hit: top-dose activity change, negative = signal decrease. 50% of 1,200 active. AID 651705, 2012;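 active = every separate test run was called active for a drop in luminescence, with AC50 within twice the top valid dose, actives reach about 71 µM in these data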
The depositor's hits bear a star; . = not tested or not shown; + = active, no number; [ ] = another dose, or the depositor's remark.

SMILES	HIF activator	AI-2 QS mod	ARNT-TACC3 inh	T cruzi repl	ARNT Alpha ctr
C=CCn1c(Cc2csc(N)n2)nnc1SCC(=O)Nc1ccc(C(=O)OCC)cc1	0	3	61*	6	-30%
O=S1(=O)N=C(N(CCO)/N=C/c2ccc(Cl)cc2)c2ccccc21	-1	18	5	4	.
CO[C@@H]1CC[C@@H]2CCOc3c(C#N)cccc3C(=O)N(C)[C@H](C)C(=O)N(C)C[C@@H]1O2	.	.	4	.	.
COc1cc(C(=O)NNc2nc3cc4c(cc3s2)OCO4)cc(OC)c1OC	0	25	7	-4	.
c1ccc(-c2nnc(-c3ccccn3)nc2NCC2CCCCC2)cc1	.	.	.	.	3.1µM*
COc1cc(-c2cc(C(=O)NCc3ccco3)c3ccccc3n2)cc(OC)c1OC	1	12	2	-9	.
CNc1cc(C)c(C#N)c2nc3ccccc3n12	1	10	3	-2	.
Cc1[nH]n(-c2ccccc2)c(=O)c1C(c1cccc([N+](=O)[O-])c1)c1c(C)[nH]n(-c2ccccc2)c1=O	1	12	.	0	.
O=C(N[C@@H]1CC[C@@H](CCn2cc(-c3ccccn3)nn2)O[C@@H]1CO)c1cccnc1	.	.	81*	.	44µM*
C[C@@H]1CN([C@@H](C)CO)C(=O)Cc2cc(NS(=O)(=O)c3cccs3)ccc2O[C@H]1CN(C)Cc1ccncc1	.	.	4	.	.
N#Cc1ccsc1NC(=O)c1ccccn1	0	18	64*	-14	-11%
COc1ccc(S(=O)(=O)Nc2ccc3c(c2)C(=O)N([C@@H](C)CO)C[C@@H](C)[C@@H](CN(C)C(=O)CCCN(C)C)OCCCC[C@@H](C)O3)cc1	.	.	3	.	.
O=C(COC(=O)c1ccc(Cl)nc1)Nc1nnc(-c2ccccc2)o1	-13	-11	79*	-1	-14%
O=C(NC[C@H]1[C@H](c2ccccc2)[C@@H](CO)N1Cc1ccccn1)C1CC1	.	.	12	.	.
O=C(C[C@H]1CC[C@H]2[C@@H](COC[C@@H](O)CN2S(=O)(=O)c2cccc(Cl)c2)O1)NC1CCC1	.	.	0	.	.
Cc1noc(C)c1S(=O)(=O)Nc1ccc2c(c1)CC(=O)N([C@H](C)CO)C[C@@H](C)[C@H](CN(C)Cc1ccc(Cl)c(Cl)c1)O2	.	.	-8	.	.
C=CCNc1nc(-c2ccccn2)nnc1-c1ccccc1	110*	4	104*	69*	1.3µM*
CNC[C@H]1Oc2ccc(NC(=O)Nc3cccc4ccccc34)cc2C(=O)N([C@H](C)CO)C[C@H]1C	.	.	-6	.	.
CN(C)S(=O)(=O)N1CCN(S(=O)(=O)c2ccc(F)cc2)CC1	0	17	51*	-12	0%
Cc1cc(=O)[nH]c(-n2ncc(C#N)c2N)n1	1	11	56*	-8	-13%
C[C@@H]1CN([C@@H](C)CO)C(=O)c2cc(C#Cc3ccccc3)cnc2O[C@@H]1CN(C)C(=O)CCN1CCCCC1	.	.	8	.	.
COc1ccc(NC(=O)Nc2ccc3c(c2)C(=O)N([C@H](C)CO)C[C@@H](C)[C@@H](CN(C)C(=O)CCC(F)(F)F)OCCCC[C@H](C)O3)cc1	.	.	+	.	-17%[42 µM]
CCC(=O)N(C1=C(NC(C)C)C(=O)c2ccccc2C1=O)C(C)C	0	7	.	-8	.
CC1CCCN(S(=O)(=O)c2ccc(C(=O)Nc3nnc(C4CC4)o3)cc2)C1 (stereo not given)	0	17	51*	-6	65µM*
O=C(c1cccc([N+](=O)[O-])c1)c1ccccn1	0	24	0	-14	.
Cc1ccc(S(=O)(=O)N2CCOCC2)cc1NC(=O)CNCc1ccccn1	0	21	65*	4	50µM*
COC(=O)C[C@H]1CC[C@@H]2[C@H](COc3ccc(NC(=O)c4ccccc4)cc3C(=O)N2C)O1	.	.	7	.	.
